Measured values from ChEMBL document CHEMBL4513216, “Probing the Open Global Health Chemical Diversity Library for Multistage-Active Starting Points for Next-Generation Antimalarials” (ACS Infect Dis, 2020).

assay: Toxicity liver stage against HepG2, at 10uM; assay type: cell-based; parameters: test concentration 10 uM, cell line HepG2-A16-CD81EGFP; settings: human, HepG2-A16-CD81EGFP cells; read-out: INHIBITION
Procedure, shortened: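 Uninfected HepG2-A16-CD81EGFP cells, 3 × 10^3 per well, 1536-well, plated on prespotted compound at 10 μM final, parasite-free screening media added to match infected plates; puromycin 10 μM positive, DMSO 0.5% negative; run in parallel with 48 h PbLuc assay at 37 °C, 5% CO2; viability by CellTiter-Glo luminescence, normalized to controls.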

In order of rising cytotoxicity at 10 µM:
1. O=S(=O)(C1CC1)N1C[C@@H]2CN(Cc3cccs3)CCO[C@@H]2C1  -134%
2. O=C(c1ncccn1)N1CCC[C@]2(C[C@@H](OCC3CC3)CO2)C1  -89.7%
3. N#Cc1cccc(C(=O)N2CC[C@H]3[C@H]2CCN3CC2CCOCC2)c1  -77%
4. Cn1ncc2c1C(COCC1CC1)CN(C(=O)c1cscn1)C2 (stereo not drawn)  -76%
5. CS(=O)(=O)N[C@@H]1CN(C(=O)c2ccccn2)C[C@@H]2CCCO[C@@H]21  -74.8%
6. COc1cc(-c2noc(C(CC(C)C)N3CCCCC3=O)n2)ccn1 (stereo not drawn)  -60.8%
7. Cc1nn(C2CCS(=O)(=O)C2)c(O)c1Cc1ccccc1Cl (stereo not drawn)  -45.7%
8. COc1ccccc1C1CCCN1CC(=O)N1CCC(C(N)=O)CC1 (stereo not drawn)  -24.8%
9. Cc1nccn1CC(=O)N1CC(Cc2nccc3ccn(C)c23)C1  -23.4%
10. CN(C)CCN(C)C(=O)NC1CCC(Oc2ccccc2C#N)CC1 (stereo not drawn)  -21.8%
11. COc1ccc(-c2nc(CCNc3nnc(C)c(C)c3C#N)co2)cc1  -17.2%
12. O=C(NCC(O)c1ccsc1)c1sccc1OC(F)F (stereo not drawn)  -16%
13. CC1CCN(c2cc(CCC3CCCN3)ncn2)CC1 (stereo not drawn)  -14.6%
14. CN(C)c1nc2c(c(NCc3cc(O)ncn3)n1)CCCC2  -12.4%
15. Cc1nc(C)n(CC2CCCN2Cc2cn3ccsc3n2)n1 (stereo not drawn)  -10.7%
16. Cc1nc(CN2CCOC(c3ccc(Cl)cc3)C2)oc1C (stereo not drawn)  -10.1%
17. CCOc1ccc(C(=O)NC2CCN(c3ncccn3)CC2)cc1C  -10.1%
18. CC(=O)N1CCN(C[C@H]2CC[C@@H](Cc3ccc4ncccc4c3)O2)CC1  -9.14%
19. Cc1nc(C2CCCN(C(=O)c3cc(Cl)c[nH]3)C2)no1 (stereo not drawn)  -8.29%
20. Cc1noc(C)c1CN1CC[C@H]2OCC[C@@H](C(=O)N3CCCO3)[C@@H]2C1  -8.25%
21. CN(CCn1ccc2ccccc21)C(=O)CS(C)(=O)=O  -8.14%
22. CN1C(=O)C2(NC(=O)c3ccccc3O2)c2ccccc21 (stereo not drawn)  -7.65%
23. c1ccc(CN2CCc3c(CNc4nccs4)n[nH]c3C2)nc1  -7.04%
24. CC(C)(C)S(=O)(=O)c1ccc(N2CCC(n3ccnc3)CC2)cn1  -6.62%
25. CN1CCOC(CNCc2nc(-c3cccnc3)no2)C1 (stereo not drawn)  -5.3%
26. C[C@@H]1CN(C2(C(=O)N3CC[C@H](O)C3)Cc3ccccc3C2)C[C@H](C)O1  -5.19%
27. CCOC(C)c1noc(CN2CCN(Cc3cccnc3)CC2)n1 (stereo not drawn)  -4.55%
28. COc1ccc(C(=O)NCCCNc2ccc(C(F)(F)F)cn2)cc1  -3.87%
29. CO[C@@H]1CC[C@@H](NC(=O)c2ccc(OCCN3CCCC3)cc2)[C@H]1O  -3.83%
30. COCC1CC2(CCN(Cc3ccc(OC)cc3)CC2)CN1C(C)C (stereo not drawn)  -3.68%
31. CCn1cnnc1CNC(=O)CCC(=O)c1ccc2c(c1)OCCO2  -3.59%
32. Cc1cnc(N2CCCOC(CN3CCCCC3)C2)nc1 (stereo not drawn)  -3.54%
33. CC(C)(C)CC(=O)Nc1ncn(CC(=O)NCc2ccccc2)n1  -3.38%
34. COC(=O)[C@H]1C[C@@H](O)CCN1S(=O)(=O)c1ccc(F)cc1F  -3.01%
35. CCCc1nc(CN2CCN(CC(O)c3ccccc3)CC2)no1 (stereo not drawn)  -2.89%
36. Cn1nc2c(cc1=O)CN(Cc1nc(C(C)(C)C)no1)CC2  -2.86%
37. CCCn1nccc1NC(=O)CN1CCCC1c1c(C)nn(C)c1C (stereo not drawn)  -2.7%
38. COCCCN(Cc1ccccn1)Cc1ccnn1C1CCCCO1 (stereo not drawn)  -2.66%
39. CCCn1ncc(C(=O)NC2CCN(CC3CCCO3)CC2)c1C (stereo not drawn)  -2.43%
40. Cc1cccc(-n2cnnc2CCCN2CCOCC2)c1  -2.42%
41. CC(C)N1CCc2c(CN(C)Cc3ccco3)cncc2C1  -2.39%
42. CCN1CC(CN(C)Cc2nc(-c3ccc(F)cc3)oc2C)CC1=O (stereo not drawn)  -2.22%
43. CC(=O)Nc1ccc(CN(C)Cc2snnc2C)cc1  -2.17%
44. Clc1ccc(N2CCC(OCC3CCCCO3)CC2)nc1 (stereo not drawn)  -1.8%
45. CC(=O)c1ccc(N2CCC3(CC2)CC(=O)N(C)C3)nc1  -1.66%
46. Cc1nn(C)c2nc(N(Cc3cnn(C)c3)C3CCCCC3)sc12  -1.24%
47. CCc1noc(C)c1C(=O)NCc1ccccn1  -1%
48. CSCc1noc(CN2CCC3(CC2)CC(=O)N(CC=C(C)C)C3)n1  -0.589%
49. c1ccc(C2CCCN2Cc2nc(-c3cnccn3)no2)nc1 (stereo not drawn)  -0.5%
50. CCN(CC1CCOC1)C(=O)NCc1nnc2n1CCCCC2 (stereo not drawn)  -0.43%
51. c1cncc(OC[C@@]23CCC[C@@H]2CN(C2CCOCC2)C3)c1  -0.0916%
52. CCn1ccnc1CN(C)CC1CCCN1c1cccnn1 (stereo not drawn)  -0.0722%
53. O=C(Cc1csc(-c2cccc(Cl)c2)n1)NCc1cccc(C(=O)O)c1  -0.0616%
54. CC(C(=O)NCc1ccc(F)cc1)N(C)CCN1CCOCC1 (stereo not drawn)  0.247%
55. Cc1nccn1CCN(C)C(=O)C1CCCN(C2CCOCC2)C1 (stereo not drawn)  0.417%
56. O=C(O)c1csc(NCCc2ccccc2)n1  0.501%
57. CC[C@H]1CN2CC[C@H]1C[C@@H]2CNC(=O)Nc1cccc(C(F)(F)F)c1  0.676%
58. Cc1c(C(=O)O)cnn1-c1ccc(-c2nc(C3CC3)no2)cn1  0.88%
59. CC(=O)N1CCCC1c1cc(N2CCN(C3CCCC3)CC2)cc(C)n1 (stereo not drawn)  1.18%
60. Cn1cccc1C(=O)N1Cc2c(CN3CCCCC3)nn(C)c2C1  1.25%
61. O=C1NCCCCC1Sc1nnc(N2CCCC2)n1C1CC1 (stereo not drawn)  1.4%
62. CCCNC(=O)c1ccc2c(OC)n(C)nc2c1  1.56%
63. Cc1nn(C)c(C)c1S(=O)(=O)NCC(C)(O)c1ccc2c(c1)OCO2 (stereo not drawn)  1.77%
64. Cn1ccnc1SCCNC1CCN(c2nc3ccccc3s2)CC1  2.05%
65. N[C@H]1CN(C(=O)c2ccc3[nH]c(=O)c(=O)[nH]c3c2)C[C@@H]1c1ccccc1  2.19%
66. Cc1ncsc1CN1C[C@@H]2CCCO[C@@H]2[C@H](Nc2ccccn2)C1  2.31%
67. Cc1cc(C)nc(N2CCc3ccc(OC(F)F)cc3C2)n1  2.68%
68. Cc1noc(C)c1CN1CCO[C@H]2[C@H](Oc3ncccc3F)CC[C@@H]21  2.93%
69. CC(C)N(C)Cc1cc(=O)n2c(n1)CN(C(=O)c1ccnnc1)CCC2  2.95%
70. C1CCN(CCO[C@@H]2CC[C@H]3[C@H]2OCCN3CC2CCOCC2)C1  2.98%
71. Cc1ccn(-c2ccc(NCc3cccnc3N3CCCCC3)nn2)n1  3.09%
72. Cn1ccnc1N1CCN(C(=O)Cc2ccccc2)CC1  3.13%
73. CC(C)(NC(=O)C1CCCN(C2CCCC2)C1)c1nnc(N)s1 (stereo not drawn)  3.27%
74. Cc1cnn(CC2CCCN2CC(=O)N(C)Cc2ccsc2)c1 (stereo not drawn)  3.82%
75. Cc1nc(C#N)c(N2CCC(c3nc(-c4ccc(F)cc4)no3)CC2)o1  3.86%
76. Cc1c(C(=O)N2CCN(c3ccccn3)CC2)n(C)c2ccc(Cl)cc12  3.95%
77. CC(C)N(C)Cc1cnc2n1CCN(C(=O)NC1CCCC1)C2  4.14%
78. CC(NS(C)(=O)=O)c1nc(-c2ccc(Br)cc2)no1 (stereo not drawn)  4.29%
79. Cc1ccccc1NCc1nc2n(n1)CCCCC2  4.7%
80. O=C(CN1CCOCC1)Nc1ccc(C(F)(F)F)cc1Cl  4.72%
81. COCCN(Cc1ccc(F)cc1Cl)C(=O)c1cc[n+]([O-])cc1  4.75%
82. Cc1occc1C(=O)N1CCO[C@H]2[C@H](OCc3cccnc3)CC[C@@H]21  4.84%
83. Cc1cccc(NC(=O)NCC2(N3CCOCC3)CCSC2)c1 (stereo not drawn)  5.02%
84. COc1ccc(C[C@H]2CN(C(=O)c3ccncc3)CC[C@@H]2OC)cc1  5.75%
85. Cc1cc(CN2CCC(CNS(=O)(=O)c3c(C)noc3C)CC2)c(C)o1  5.81%
86. CC1(C)CN(C(=O)CC2CCS(=O)(=O)CC2)C[C@]1(C)O  5.91%
87. Cc1cc(NC(=O)COC(=O)c2ccc(F)cc2Br)n(C)n1  6.03%
88. CO[C@@H]1CN(c2ccccc2)S(=O)(=O)[C@@]12CCN(C(C)=O)C2  6.07%
89. COCCCNC(=O)CN1CCCC1c1c(C)nn(C)c1Cl (stereo not drawn)  6.69%
90. Cc1cc2nc(SCC(=O)N3CCCC3)n(Cc3ccco3)c(O)c-2n1  7.19%
91. Cc1nc(C)c(C(=O)N2CCCc3c(F)ccc(F)c32)o1  7.19%
92. O=C1CCC(=O)c2oc3ccc(Cl)cc3c2N1  7.58%
93. Cc1cnc(C)c(N2CCCC(CO)(Cc3cccc(Cl)c3)C2)n1 (stereo not drawn)  7.78%
94. CS(=O)(=O)N1CCOCC12CCN(Cc1ccoc1)CC2  7.81%
95. NC(=O)Cn1ccnc1C1CCCN(Cc2cccc(Cl)c2F)C1 (stereo not drawn)  7.81%
96. CN1C(Cn2cccn2)C[C@@H]2CN(Cc3cccnc3)CC[C@@H]21 (stereo partly drawn)  8.01%
97. CN(C)Cc1cnn(-c2ccccc2C(=O)NCCC2CCCN2C)c1 (stereo not drawn)  8.18%
98. c1cc(COC[C@@]23CCC[C@@H]2CN(C2CCOCC2)C3)ccn1  8.44%
99. CCNS(=O)(=O)c1ccc2c(c1)c(=O)n(CC)c(=O)n2CC  10.4%
100. Cc1c(Br)cnn1CC(=O)Nc1ccon1  10.8%
101. COc1ccc(F)c(CN2CCCC(O)(CNCc3ccoc3)C2=O)c1 (stereo not drawn)  10.9%
102. COc1ccc(CN(C)[C@@H]2COC[C@H]2c2ccc(F)cc2)cc1  10.9%
103. CN(CC(=O)N1CCCC1)C(=O)c1ccccc1Nc1ccccc1  11.3%
104. CCn1nc(C)c(-c2cncn2Cc2ccccc2CN(C)C)c1C  12.4%
105. CN(C)C(CNCc1nc(-c2ccsc2)no1)c1cccc(F)c1 (stereo not drawn)  12.9%
106. Cn1cc(CNCC2(O)CCCCC2)c(-c2cccnc2)n1  14.9%
107. CC(C)n1cc(-c2c(C#N)c(N)nc3c2COCC3)cn1  17.2%
108. CCN(CC)C(=O)CNC(=O)c1ccc(-c2ccsc2)nc1C  22.9%
